Broadly, the IC50 is the midpoint of a concentration-inhibition curve. By inhibition is commonly meant the relative decrease from the control value, in per cent. By Kd is commonly meant the constant that tells how readily two partners part at equilibrium. The term EC50 denotes the concentration giving half of the maximal effect.

Test [1] in a line: Negative ionotropic activity in potassium depolarized guinea pig longitudinal smooth muscle assessed as inhibition of calcium-induced contraction. Format: functional, Cavia porcellus.
A short description of test [2]: Bronchodilatory activity in guinea pig trachea assessed as inhibition of carbachol-induced contraction at 10^-5 M. The settings on record: Cavia porcellus. The test is classed as functional.
The subject of test [3] is Cystic fibrosis transmembrane conductance regulator (Homo sapiens), P13569 [F508del]. Put plainly: Activity at CFTR F508 deletion mutant expressed in forskolin-stimulated FRT cells assessed as maximal increase in iodine influx measured as YFP quenching rate after 24 hrs by fluorescence assay. The test is classed as cell-based. The procedure, abridged: (§1)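 ΔF508-CFTR and halide-sensitive YFP coexpressed in FRT cells, held at 27 °C for 24 h for rescue, then stimulated 30–40 min with 20 μM forskolin with or without compound at 0.2, 2 and 20 μM. Fluorescence read before and after I– addition (100 mM final). Normalized decay fitted exponentially for maximal quenching rate; dose–response fitted with Hill equation for potency and maximal effect. Three independent determinations.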

A short description of test [4]: Binding affinity to CFTR F508 deletion mutant expressed in forskolin-stimulated FRT cells assessed as increase in iodine influx measured as YFP quenching rate after 24 hrs by fluorescence assay. The test is classed as cell-based. The procedure, abridged:
as §1

Test [5] has as its system Cystic fibrosis transmembrane conductance regulator (Homo sapiens), P13569 [F508del]. Put plainly: Activity at CFTR F508 deletion mutant expressed in forskolin-stimulated FRT cells assessed as maximal increase in iodine influx measured as YFP quenching rate at 0.2 uM after 24 hrs by fluorescence assay. The test is classed as cell-based. The procedure, abridged: as §1
The nature of test [6]: Negative chronotropic activity against potassium-induced contraction in guinea pig right atrium assessed as decrease atrial rate at 10^-4 M relative to control. Format: functional. The settings on record: Cavia porcellus, Cardiac atrium. The procedure, abridged:
(§2)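 Spontaneously beating isolated guinea pig right atrium, pretreatment rate 165–190 beats/min. Drugs added cumulatively. Decrease in atrial rate expressed as percent change from control, n = 7–8. […] Control versus treated tested at each concentration by Student's t-test, P < 0.05. Mean ± SEM.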

The nature of test [7]: Negative ionotropic activity against potassium-induced contraction in guinea pig left atrium assessed as […] at 10^-4 M relative to control. The test is classed as functional. The settings on record: Cavia porcellus, Cardiac atrium. The procedure, abridged:
(§3)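 Isolated guinea pig left atrium paced at 1 Hz. Drugs added cumulatively. Negative inotropic effect expressed as percent change from control, n = 5–6. […] Student's t-test against control at each concentration, P < 0.05. Mean ± SEM.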

Test [8] has as its system Aorta. Put plainly: Vasorelaxant activity in potassium depolarized guinea pig aortic strip assessed as inhibition of calcium-induced contraction at 10^-6 M. Format: functional. The settings on record: Cavia porcellus. The essentials:
(§4)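 Guinea pig aortic strips depolarized with 80 mM K+, with cumulative drug addition. Relaxation given as mean ± SEM. […] Student's t-test against control, P < 0.05.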

Test [9] has as its system Aorta. Put plainly: Vasorelaxant activity in potassium depolarized guinea pig aortic strip assessed as inhibition of calcium-induced contraction. The test is classed as functional, tissue-based. The settings on record: Cavia porcellus. The procedure, abridged: as §4
The species entered for test [10] is Cavia porcellus. Briefly: Negative ionotropic activity in potassium depolarized guinea pig longitudinal smooth muscle assessed as inhibition of calcium-induced contraction at 10^-8 M. The test is classed as functional.
Test [11] can be described thus: Negative ionotropic activity against potassium-induced contraction in guinea pig left atrium assessed as decrease in developed tension. The settings on record: Cavia porcellus, Cardiac atrium.
The species named for test [12] is Cavia porcellus. Put plainly: Negative ionotropic activity in potassium depolarized guinea pig longitudinal smooth muscle assessed as inhibition of calcium-induced contraction at 5 X 10^-7 M. Format: functional.
Test [13] is described as follows: Bronchodilatory activity in guinea pig trachea assessed as inhibition of carbachol-induced contraction at 10^-7 M. The settings on record: Cavia porcellus. The test is classed as functional.
A short description of test [14]: Ratio EC50 for negative chronotropic activity against potassium-induced contraction in guinea pig right atrium to EC50 for negative […] activity against potassium-induced contraction in guinea pig left atrium. Format: functional, Cavia porcellus, Cardiac atrium.
Test [15] is described as follows: Bronchodilatory activity in guinea pig trachea assessed as inhibition of carbachol-induced contraction. The test is classed as functional, tissue-based, Cavia porcellus.
The nature of test [16]: Negative chronotropic activity against potassium-induced contraction in guinea pig right atrium assessed as decrease atrial rate at 5 X 10^-7 M relative to control. Format: functional. The settings on record: Cavia porcellus, Cardiac atrium. The essentials: as §2
A short description of test [17]: Negative chronotropic activity against potassium-induced contraction in guinea pig right atrium assessed as decrease atrial rate. The test is classed as functional, tissue-based. The settings on record: Cavia porcellus, Cardiac atrium. The procedure, abridged:
as §2

The nature of test [18]: Negative ionotropic activity against potassium-induced contraction in guinea pig left atrium assessed as […] at 10^-7 M relative to control. Format: functional. The settings on record: Cavia porcellus, Cardiac atrium. The essentials:
as §3

Test [19] concerns Aorta. Briefly: Vasorelaxant activity in potassium depolarized guinea pig aortic strip assessed as inhibition of calcium-induced contraction at 10^-4 M. Format: functional. The settings on record: Cavia porcellus. The essentials: as §4
For test [20], the species on record is Cavia porcellus. Put plainly: […] activity in potassium depolarized guinea pig longitudinal smooth muscle assessed as inhibition of calcium-induced contraction at 5 X 10^-9 M. Format: functional.
Test [21] is described as follows: Negative chronotropic activity against potassium-induced contraction in guinea pig right atrium assessed as decrease atrial rate at 5 X 10^-6 M relative to control. The test is classed as functional. The settings on record: Cavia porcellus, Cardiac atrium. The procedure, abridged:
as §2

For test [22], the species on record is Cavia porcellus. Briefly: Negative ionotropic activity in potassium depolarized guinea pig longitudinal smooth muscle assessed as inhibition of calcium-induced contraction at 5 X 10^-5 M. Format: functional.
The nature of test [23]: Negative ionotropic activity against potassium-induced contraction in guinea pig left atrium assessed as […] at 5 X 10^-6 M relative to control. The settings on record: Cavia porcellus, Cardiac atrium. Format: functional. The procedure, abridged:
as §3

The subject of test [24] is Aorta. Put plainly: Vasorelaxant activity in potassium depolarized guinea pig aortic strip assessed as inhibition of calcium-induced contraction at 5 X 10^-5 M. The settings on record: Cavia porcellus. Format: functional. The essentials: as §4
The test system of test [25] is Cystic fibrosis transmembrane conductance regulator (Homo sapiens), P13569 [F508del]. Briefly: Activity at CFTR F508 deletion mutant expressed in forskolin-stimulated FRT cells assessed as maximal increase in iodine influx measured as YFP quenching rate up to 20 uM after 24 hrs by fluorescence assay. The test is classed as cell-based. The procedure, abridged: as §1
Chain of Cystic fibrosis transmembrane conductance regulator (Homo sapiens), P13569 [F508del] (P13569 as listed by the source): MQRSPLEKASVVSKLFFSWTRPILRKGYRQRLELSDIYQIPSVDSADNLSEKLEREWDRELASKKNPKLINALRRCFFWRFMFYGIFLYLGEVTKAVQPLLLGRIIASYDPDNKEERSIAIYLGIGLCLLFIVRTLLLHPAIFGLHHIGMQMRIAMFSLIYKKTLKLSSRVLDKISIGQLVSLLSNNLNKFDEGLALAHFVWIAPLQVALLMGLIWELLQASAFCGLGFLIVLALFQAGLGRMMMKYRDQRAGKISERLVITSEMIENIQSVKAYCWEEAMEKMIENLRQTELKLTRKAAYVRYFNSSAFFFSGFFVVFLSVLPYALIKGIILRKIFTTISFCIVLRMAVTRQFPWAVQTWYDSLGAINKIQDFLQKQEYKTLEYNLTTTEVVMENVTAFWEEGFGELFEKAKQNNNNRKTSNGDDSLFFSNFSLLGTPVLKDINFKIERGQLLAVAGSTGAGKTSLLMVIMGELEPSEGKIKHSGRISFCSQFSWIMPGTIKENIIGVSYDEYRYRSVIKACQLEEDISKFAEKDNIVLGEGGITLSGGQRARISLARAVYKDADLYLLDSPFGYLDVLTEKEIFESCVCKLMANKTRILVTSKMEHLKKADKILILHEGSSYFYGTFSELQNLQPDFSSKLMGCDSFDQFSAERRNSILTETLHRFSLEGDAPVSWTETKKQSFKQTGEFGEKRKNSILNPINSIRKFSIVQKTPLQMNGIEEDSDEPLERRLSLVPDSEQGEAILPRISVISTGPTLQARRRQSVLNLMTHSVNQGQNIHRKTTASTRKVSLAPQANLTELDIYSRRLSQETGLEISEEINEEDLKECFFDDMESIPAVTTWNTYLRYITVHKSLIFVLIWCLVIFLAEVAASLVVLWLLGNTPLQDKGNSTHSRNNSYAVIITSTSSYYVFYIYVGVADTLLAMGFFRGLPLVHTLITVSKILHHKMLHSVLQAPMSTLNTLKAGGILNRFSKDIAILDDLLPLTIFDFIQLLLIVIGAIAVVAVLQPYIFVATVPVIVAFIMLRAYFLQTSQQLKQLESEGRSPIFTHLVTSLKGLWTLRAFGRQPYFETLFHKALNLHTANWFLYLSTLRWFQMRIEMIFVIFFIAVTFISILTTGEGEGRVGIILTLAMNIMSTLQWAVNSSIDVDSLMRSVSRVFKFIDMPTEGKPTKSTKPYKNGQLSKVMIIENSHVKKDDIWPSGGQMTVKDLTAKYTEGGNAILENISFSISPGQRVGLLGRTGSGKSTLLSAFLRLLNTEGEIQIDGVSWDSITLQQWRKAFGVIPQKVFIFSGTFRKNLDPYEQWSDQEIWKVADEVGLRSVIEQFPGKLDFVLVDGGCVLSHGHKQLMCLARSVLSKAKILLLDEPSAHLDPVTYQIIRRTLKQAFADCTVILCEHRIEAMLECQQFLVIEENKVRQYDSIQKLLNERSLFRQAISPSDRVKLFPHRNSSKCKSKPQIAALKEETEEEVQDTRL

Test [26] in a line: Negative chronotropic activity against potassium-induced contraction in guinea pig right atrium assessed as decrease atrial rate at 10^-6 M relative to control. The settings on record: Cavia porcellus, Cardiac atrium. Format: functional. The essentials:
as §2

The source made the active and inactive calls. No cut-off for these calls is given here.

With `COC(=O)C1=C(C)NC(C)=C(C(=O)OC)C1c1c(-c2ccc(OC(F)(F)F)cc2)nc2sccn12`, the IC50 is 3.3 nM in [1] and 16 nM in [9]. Moreover, the inhibition at 10 µM in test [2] was 26%. In addition, the Emax in [3] turned out to be 64 ms-1. In test [4], the Kd was determined as 3500 nM. Moreover, the result in [5] was inactive. Also, the inhibition at 100 µM in test [6] came to 33%; in test [7], 89%. In addition, the inhibition at 1 µM in test [8] amounted to 60%. For the same molecule, the inhibition in test [10] turned out to be 73%. Also, the EC50 in test [11] was found to be 2330 nM.

Turning to `COC(=O)C1=C(C)NC(C)=C(C(=O)OC)C1c1c(-c2cccc(C(F)(F)F)c2)nc2sccn12`, the inhibition in [12] was 96%. The IC50 in test [1] was found to be 36 nM. In addition, the inhibition at 0.1 µM in test [13] was determined as 19%. In test [3], the Emax is 65 ms-1. In test [4], the Kd came out at 2800 nM. Also, in test [5], the outcome was inactive. Besides, in [14], the “Ratio EC50” value was found to be 12.

Consider `CCOC(=O)C1=C(C)NC(C)=C(C(=O)OCC)C1c1c(-c2ccc(C(F)(F)F)cc2)nc2sccn12`, for which the IC50 in test [1] turned out to be 0.88 nM; in test [15], 130 nM. In addition, in test [2], the inhibition at 10 µM came out at 57%. The Emax in test [3] was found to be 42 ms-1. The Kd in test [4] came to 180 nM. Further, the result in test [5] was inactive. Also, in [16], the inhibition at 0.5 µM was 64%. For the same molecule, the EC50 in test [17] came to 150 nM; in test [11], 33 nM. In test [18], the inhibition at 0.1 µM was 90%. Further, the inhibition at 100 µM in test [19] amounted to 6%. Further, the inhibition in [20] came out at 83%.

For `CCOC(=O)C1=C(C)NC(C)=C(C(=O)OCC)C1c1c(Cl)nc2sc(C)cn12`, the figures for the IC50 in [1] and in test [15] were 57 nM and 2340 nM, respectively. In addition, the Emax in test [3] amounted to 60 ms-1. Besides, the Kd in test [4] is 8400 nM. The outcome in test [5] was inactive. For the same molecule, the inhibition at 5 µM in [21] was found to be 36%. The inhibition at 0.1 µM in test [18] came to 56%. Besides, the inhibition at 100 µM in [19] is 8%. Further, the EC50 in test [11] came out at 31 nM.

`O=c1c(-c2ccc(O)cc2)coc2cc(O)cc(O)c12` [GENISTEIN]: in test [22], the inhibition stood at 84%. The IC50 in test [1] came to 9950 nM. For the same molecule, in [2], the inhibition at 10 µM is 14%. In test [3], the Emax was determined as 61 ms-1. Moreover, the inhibition at 100 µM in test [6] turned out to be 68%. The EC50 in test [17] was determined as 44500 nM; in [11], 28 nM. Also, the inhibition at 5 µM in test [23] came out at 71%. Besides, in [24], the inhibition at 50 µM was found to be 22%.

Consider `C=CCOC(=O)C1=C(C)NC(C)=C(C(=O)OCC=C)C1c1c(-c2cc(OC)ccc2OC)nc2sccn12`, for which, in test [1], the IC50 was determined as 320 nM. Also, the outcome in test [25] and in test [5] was inactive. Besides, the inhibition at 1 µM in [26] is 32%. The inhibition at 5 µM in [23] came to 81%. Also, the inhibition at 100 µM in [19] was determined as 31%. Moreover, in test [11], the EC50 amounted to 340 nM.

Source of the values: ChEMBL document CHEMBL1811821, “Cystic fibrosis: a new target for 4-Imidazo[2,1-b]thiazole-1,4-dihydropyridines” (J Med Chem, 2011).
